Source: the EternaBench riboswitch data

How the values were obtained:
MS2 coat protein [1] = experiment: apparent Kd, MS2 coat protein; higher = weaker binding; RNA-MaP array; tryptophan 2.4 mM where present
Method in brief: (§1)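 Designs were transcribed by stalled E. coli RNA polymerase on Illumina sequencing-chip clusters. They were titrated with SNAP-549-labelled MS2 coat protein from 0.7 or 1.5 nM, doubling to 3 µM, without and then with constant ligand. Buffer: 100 mM Tris-HCl pH 7.5, 80 mM KCl, 4 mM MgCl2, BSA, DTT, yeast tRNA, Tween-20. Green signal was normalised to red-channel RNA signal and control-cluster median Fmax. Apparent Kd is the median of filtered per-cluster binding-curve fits.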

MS2 coat protein [2] = experiment: apparent Kd, MS2 coat protein; higher = weaker binding; RNA-MaP array; theophylline 2 mM where present; settings: designed as: OFF switch for theophylline
Method in brief: as §1

[3] = designed as: OFF switch for tryptophan, no ligand
[4] = ligand present: tryptophan, designed as: OFF switch for tryptophan
[5] = designed as: ON switch for tryptophan, no ligand
[6] = ligand present: tryptophan, designed as: ON switch for tryptophan

Row | Sequence | apparent Kd (MS2 coat protein [1]; [3]) [nM] | apparent Kd (MS2 coat protein [1]; [4]) [nM] | apparent Kd (MS2 coat protein [1]; [5]) [nM] | apparent Kd (MS2 coat protein [1]; [6]) [nM] | other results
1 | AACAGUUGGUCGGCCGCCACUACAUGAGGAUCACCCAUGUAGCGCGUUCUGCUCCAGGGCUCAUCUAGGACCGGGACACGAGUGU | 15.1 | 16 | – | – | –
2 | AACAUGAGCACGGCCGCCACUCCAUGAACAUGAGGAUCACCCAUACACAUGAGGAUCACCCAUGUGAGGACCGGGUGUCCAUGUG | 13.3 | 56.6 | – | – | –
3 | AACGGUCGUACCGGAAUGAUCCUCAUGUAACGAGGACCGGUACGGCCGCCACUCGAUAACAUGAGGAUCACCCAUGUAAUAAUAA | 12.9 | 11 | – | – | –
4 | AAUAAACAUGAGGAUCACCCAUGUAGGGUGCGAGGACCGGUACGGCCGCCACUCGGGUGAAAACAUGAGGAUCACCCAUGUUAAA | 198 | 420 | – | – | –
5 | AAUGUAUGGCACAUGAGGAUCACCCAUGUGCGAGGACCGGUACGGCCGCCACUCGGUCCUGGAUUCUUAUUACUAUACAUUAAUG | 14.5 | 16.7 | – | – | –
6 | AAUGUAUGGCACAUGAGGAUCACCCAUGUGCGAGGACCGGUACGGCCGCCACUCGGUCGGUGGUUAAUGAAGCUAUACAUUAAUG | 40 | 57.7 | – | – | –
7 | AAUUAUCAGUCGGCCGCCACUGACACAUGAGGAUCACCCAUGUAACUUGGGUUAAAUUUACUGAACAGGACCGGGACAAAGGCUA | 179 | 236 | – | – | –
8 | ACAGGUACGCCUAUUAAAAUAAAACACCUACGAGGACCGGUACGGCCGCCACUCGGGUGACAUGAGGAUCACCCAUGUGGCUAAA | – | – | 394 | 155 | –
9 | ACCUGCGUUUGAUAAAAUCAGACGCAGGUUCGAGGACCGGUACGGCCGCCACUCGGACAUGAGGAUCACCCAUGUUUGACAUGGG | 109 | 256 | – | – | –
10 | AGCACUGUGACGGCCGCCACUACAUAUAGGGUGGUCAGGCCCAUAAUACAUGAGGAUCACCCAUGUAGGACCGGGUCUCAGUGCA | 16.8 | 12.1 | – | – | –
11 | AGCGUUCGGUUUAUGCCGGACAAUGGGUGACGAGGACCGGUACGGCCGCCACUCGGGCGCCCGGUUACAUGAGGAUCACCCAUGU | – | – | 258 | 30.1 | –
12 | AGUCUGGACUCGGCCGCCACUCGUGAUGCUUUGGCACAUGAGGAUCACCCAUGUGGUCGGCCUUAGAGGACCGGGAGUACCAGUC | – | – | 56.1 | 13.7 | –
13 | AGUUUAGACACGGCCGCCACUCGUGACAGAUUUCGCAGUGGUCAACAUGAGGAUCACCCAUGUCUGAGGACCGGGUGUUGAGUUU | 44.1 | 259 | – | – | –
14 | AUAACAUGAGGAUCACCCAUGUAUUGGUAACGAGGACCGGUACGGCCGCCACUCGAAUUUUGGUGGUAUAAUAUAUAUAUGAUUA | – | – | 21 | 20.6 | –
15 | AUAACAUGAGGAUCACCCAUGUAUUGGUUACGAGGACCGGUACGGCCGCCACUCGUAUUUUGGUGGUAUUUUGUAUAUAUGAUAA | – | – | 26.8 | 26.3 | –
16 | AUACAUGAGGAUCACCCAUGUGAUGGCCGGCGAGGACCGGUACGGCCGCCACUCGUGAUCCGUCCUGAGAGCAAAGCCCUCAACA | – | – | 82.1 | 102 | –
17 | AUAUAUACAUGAGGAUCACCCAUGUUAUUUCGAGGACCGGUACGGCCGCCACUCGAUAGAGUAGAAGUAAAUUUUGAUUCAUGUA | – | – | 20.6 | 18.1 | –
18 | AUAUAUACAUGAGGAUCACCCAUGUUAUUUCGAGGACCGGUACGGCCGCCACUCGAUAGAGUAGAAGUAAAUUUUGUUACAUGUA | – | – | 11.1 | 11.4 | –
19 | AUGACUAACAAAGAAGAUAAAAUGGGUGAACGAGGACCGGUACGGCCGCCACUCGGACAUGAGGAUCACCCAUGUCCAUGUGCAA | 22.3 | 28.7 | – | – | –
20 | AUGCAUAGCACGGCCGCCACUCAAAUUAAACAUGAGGAUCACCCAUGUAACAUGGAUAAAAUAAAGAGGACCGGGUGAAAUGCAA | – | – | 28.3 | 18.9 | –
21 | AUUCAUGGAAACAUGAGAUAUCCUACCGGUCGAGGACCGGUACGGCCGCCACUCGGUUGGUGGCACAUGAGGAUCACCCAUGUUA | – | – | 291 | 265 | –
22 | AUUGUGAAGUCGGCCGCCACUGCAUAGUUUAACCACAUGUAACAUGAGGAUCACCCAUGUAAUGACAGGACCGGGACAAUAGUAA | – | – | 28 | 21.1 | –
23 | CAAAUAAGAACAAACAAAUAACGGUUUUCGCGAGGACCGGUACGGCCGCCACUCGUGUGAAAUAACACAUGAGGAUCACCCAUGU | – | – | 36.1 | 20.6 | –
24 | CACGAAAGAUCGGCCGCCACUAAUCUAUGUGUACUAGCACAUGAGGAUCACCCAUGUUCUUGCGUUAGGACCGGGAUUGAGCGUG | 22.2 | 18.8 | – | – | –
25 | CACGAAAGAUCGGCCGCCACUAUUUGAUGUGUUCUUUCACAUGAGGAUCACCCAUGUUCUUAUUAUAGGACCGGGAUUGAGCGUG | 83.8 | 64.3 | – | – | –
26 | GAAACGUAGGUGGAGCGGUGAAAUGGCGAUACCAGCGUGGAAACAUGCCCUUGGCAGCGUUAGAACAUGAGGAUCACCCAUGUUU | – | – | – | – | apparent Kd (MS2 coat protein [2]; no ligand): 13.3 nM; apparent Kd (MS2 coat protein [2]; ligand present: theophylline): 58.2 nM
